# pEC50: −log10 of the molar value.
# Columns and labels:
# [1] = Selectivity index, ratio of CC50 for human TZM-bl cells to EC50 for R5-tropic HIV1 subtype B BaL infected in human TZM-bl cells; format: toxicity, cell-based; conditions: for selectivity ratio: TZM-bl cells, read-out: Selectivity Index
# [2] = tested on: Human immunodeficiency virus 1; experiment: Antiviral activity against R5-tropic HIV1 subtype B BaL infected in human TZM-bl cells assessed as viral inhibition pre-incubated for 30 mins prior to infection measured after 48 hrs by luciferase assay; format: functional, organism-based
# How it was run: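 TZM-bl cells (10^4/well at 10^5 cells/mL, medium with 30 µg/mL DEAE dextran) pre-incubated with serial compound dilutions 30 min at 37 °C, 5% CO2. Then infected with 200 TCID50 HIV-1 BaL and incubated 48 h. Luciferase read-out expressed as % inhibition vs untreated controls. EC50 from non-linear regression. Triplicate wells, ≥3 independent experiments.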
# [3] = tested on: Human immunodeficiency virus 1; experiment: Antiviral activity against efavirenz resistant R5-tropic HIV1 subtype C VI829 expressing reverse transcriptase L100I-K103N mutant infected in human TZM-bl cells assessed as viral inhibition pre-incubated for 30 mins prior to infection measured after 48 hrs by luciferase assay; format: functional, organism-based; conditions: Human immunodeficiency virus 1, VI829, TZM-bl
# How it was run: (§1)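 TZM-bl cells (10^4 per well, at 10^5 cells/mL in medium with 30μg/mL DEAE dextran) pre-incubated with serial compound dilutions, then infected with 200 TCID50 of resistant HIV-1; luciferase read after 48 h. Inhibition expressed as % of untreated controls; EC50 by non-linear regression. Triplicate wells, at least three independent experiments.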
# [4] = tested on: Human immunodeficiency virus 1; experiment: Antiviral activity against HIV1 NL4.3 expressing reverse transcriptase K103N mutant infected in human TZM-bl cells assessed as viral inhibition pre-incubated for 30 mins prior to infection measured after 48 hrs by luciferase assay; format: functional, organism-based; conditions: Human immunodeficiency virus 1, NL4.3, TZM-bl; how it was run: as §1
# [5] = tested on: Human immunodeficiency virus 1; experiment: Antiviral activity against nevirapine resistant R5-tropic HIV1 subtype C VI829 expressing reverse transcriptase Y181C mutant infected in human TZM-bl cells assessed as viral inhibition pre-incubated for 30 mins prior to infection measured after 48 hrs by luciferase assay; format: functional, organism-based; conditions: Human immunodeficiency virus 1, VI829, TZM-bl; how it was run: as §1
# [6] = tested on: Human immunodeficiency virus 1; experiment: Antiviral activity against HIV1 NL4.3 expressing reverse transcriptase K103N-Y181C mutant infected in human TZM-bl cells assessed as viral inhibition pre-incubated for 30 mins prior to infection measured after 48 hrs by luciferase assay; format: functional, organism-based; conditions: Human immunodeficiency virus 1, NL4.3, TZM-bl; how it was run: as §1
# [7] = Human immunodeficiency virus 1, BaL, TZM-bl
SMILES,"pEC50 [2, 7]",selectivity ratio [1],pEC50 [3],pEC50 [4],pEC50 [5],pEC50 [6],Selectivity Index ([1]; tzm-bl),pEC50 ([2]; tzm-bl)
Cc1cc(/C=C/C#N)cc(F)c1Nc1ccc(F)c(Nc2ccc(C#N)cc2)n1,9.00,> 100000,6.57,7.44,7.60,< 6.00,,
Cc1cc(/C=C/C#N)cc(F)c1Nc1cccc(Nc2ccc(C#N)cc2)n1 (mixture of isomers),8.26,5500,5.96,,6.59,,,
Cc1cc(C#N)cc(C)c1Nc1cccc(Nc2ccc(C#N)cc2)n1,7.60,930,5.18,,5.82,,,
Cc1cc(/C=C/C#N)ccc1Nc1ccc(F)c(Nc2ccc(F)cc2)n1,6.40,210,,,,,,
Cc1cc(/C=C/C#N)cc(C)c1Nc1ccnc(Nc2ccc(C#N)cc2)n1 [RILPIVIRINE],9.14,10700,8.44,9.15,8.60,8.51,,
Cc1cc(/C=C/C#N)cc(C)c1Nc1ccc(F)c(Nc2ccc(/C=C/C#N)cc2)n1,8.34,19000,,,,,,
COC(=O)/C=C/c1cc(C)c(Nc2ccc(F)c(Nc3ccc(Cl)cc3)n2)c(C)c1,7.28,950,,,,,,
Cc1cc(/C=C/C#N)cc(C)c1Nc1cccc(Nc2ccc(C#N)cc2)n1 (mixture of isomers),8.46,11000,< 6.00,,7.04,,,
Cc1cc(C#N)cc(C)c1Nc1ccc(F)c(Nc2ccc(C#N)cc2)n1,8.33,7100,< 5.00,,7.04,,,
Cc1cc(C)c(Nc2ccc(F)c(Nc3ccc(C#N)cc3)n2)c(C)c1,8.08,2000,< 5.00,,6.89,,,
N#C/C=C/c1ccc(Nc2ccc(F)c(Nc3ccc(C#N)cc3)n2)cc1 (mixture of isomers),6.32,14,,,,,,
Cc1cc(/C=C/C#N)cc(F)c1Nc1ccc(F)c(Nc2ccc(C#N)cc2)c1 (mixture of isomers),7.96,6100,,,,,,
Cc1cc(/C=C/C#N)ccc1Nc1ccc(F)c(Nc2ccc(Cl)cc2)n1,7.20,380,,,,,,
Cc1cc(C)c(Nc2ccnc(Nc3ccc(C#N)cc3)n2)c(C)c1 [DAPIVIRINE],8.85,2000,< 6.00,8.55,7.96,7.04,,
COC(=O)/C=C/c1cc(C)c(Nc2ccc(F)c(Nc3ccc(F)cc3)n2)c(C)c1,7.08,610,,,,,,
Cc1cc(/C=C/C#N)ccc1Nc1ccc(F)c(Nc2ccc(C#N)cc2)c1 (mixture of isomers),7.24,89,,,,,,
Cc1cc(/C=C/C#N)cc(C)c1Nc1ccc(F)c(Nc2ccc(C#N)cc2)n1,8.82,62500,6.27,8.11,8.09,6.26,37500,8.80

# More lines, main results first:
"pEC50 [2, 7]",SMILES,selectivity ratio [1],pEC50 [3],pEC50 [4],pEC50 [5],pEC50 [6],Selectivity Index ([1]; tzm-bl),pEC50 ([2]; tzm-bl)
8.21,Cc1cc(/C=C/C#N)cc(C)c1Nc1ccc(F)c(Nc2ccc(F)cc2)n1 (mixture of isomers),8100,,,,,,
8.07,Cc1cc(C)c(Oc2ccc(F)c(Nc3ccc(C#N)cc3)n2)c(C)c1,6400,,,,,,
6.59,Cc1ccc(Oc2ccc(F)c(Nc3ccc(C#N)cc3)n2)cc1,390,,,,,,
8.35,Cc1cc(/C=C/C#N)cc(C)c1Nc1ccc(F)c(Nc2ccc(C#N)cc2)c1 (mixture of isomers),7400,,,,,,
8.20,Cc1cc(/C=C/C#N)cc(C)c1Nc1ccc(F)c(Nc2ccc(Cl)cc2)n1 (mixture of isomers),6600,,,,,,
7.52,Cc1cc(C)c(Nc2cccc(Nc3ccc(C#N)cc3)n2)c(C)c1,1400,,,,,,
8.06,Cc1cc(C#N)cc(F)c1Nc1ccc(F)c(Nc2ccc(C#N)cc2)n1,4600,,,,,,
7.64,COC(=O)c1ccc(Nc2nc(Nc3c(C)cc(/C=C/C#N)cc3C)ccc2F)cc1,2100,,,,,,
7.82,Cc1cc(C#N)cc(C)c1Nc1ccc(F)c(Nc2ccc(Cl)cc2)n1,2000,,,,,,
9.05,Cc1cc(/C=C/C#N)cc(C)c1Nc1ncc(F)c(Nc2ccc(C#N)cc2)n1 (mixture of isomers),> 42000,,,,,,
7.29,Cc1cc(C#N)cc(C)c1Nc1ccc(F)c(Nc2ccc(F)cc2)n1,830,,,,,,
8.36,COC(=O)/C=C/c1cc(C)c(Nc2ccc(F)c(Nc3ccc(C#N)cc3)n2)c(C)c1,13000,,,,,,
8.48,N#C/C=C/c1cc(F)c(Nc2ccc(F)c(Nc3ccc(C#N)cc3)n2)c(F)c1 (mixture of isomers),4600,,,,,,
7.96,Cc1cc(/C=C/C#N)ccc1Nc1ccc(F)c(Nc2ccc(C#N)cc2)n1 (mixture of isomers),24000,,,,,,
8.55,Cc1cc(C#N)cc(C)c1Nc1ncc(F)c(Nc2ccc(C#N)cc2)n1,> 36000,,,,,,

# Reference: ChEMBL document CHEMBL3785072, “2,6-Di(arylamino)-3-fluoropyridine Derivatives as HIV Non-Nucleoside Reverse Transcriptase Inhibitors” (J Med Chem, 2016)
